Compound activity: PubChem BioAssay, several laboratories
rCAG binder: binders of r(CAG) RNA repeats, primary screen, biochemical, fluorescence; r(CAG) RNA repeat, TO-PRO-1 dye displacement fluorescence; inhibition, % at 3 µM; 1.3% of 370,000 active;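 active = inhibition above the plate cutoff, the mean of all test compounds on that plate plus 3 SD, cut at about 35% in these data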;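 note: higher means more dye released from RNA so lower well fluorescence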
NadD inh: inhibitors of S. aureus NadD, primary screen, biochemical, colorimetric, uHTS; Nicotinate-nucleotide adenylyltransferase NadD (Staphylococcus aureus N315); inhibition, % at 20 µM; purified NadD enzyme, colorimetric absorbance read-out; 0.78% of 360,000 active; in the data active = inhibition above about 26%
ASAP1 inh: inhibitors of human ASAP1 ArfGAP activity, primary screen, biochemical, fluorescence polarization; Arf-GAP with SH3 domain, ANK repeat and PH domain-containing protein 1 (Homo sapiens), …; ASAP1-stimulated ARF1 GTP hydrolysis, GDP FP detection; inhibition, % at 16.5 µM; 0.19% of 360,000 active; AID 624377, 2012; in the data active = inhibition above about 25%
Target sequence (Q9ULH1 325-724 limits assumed): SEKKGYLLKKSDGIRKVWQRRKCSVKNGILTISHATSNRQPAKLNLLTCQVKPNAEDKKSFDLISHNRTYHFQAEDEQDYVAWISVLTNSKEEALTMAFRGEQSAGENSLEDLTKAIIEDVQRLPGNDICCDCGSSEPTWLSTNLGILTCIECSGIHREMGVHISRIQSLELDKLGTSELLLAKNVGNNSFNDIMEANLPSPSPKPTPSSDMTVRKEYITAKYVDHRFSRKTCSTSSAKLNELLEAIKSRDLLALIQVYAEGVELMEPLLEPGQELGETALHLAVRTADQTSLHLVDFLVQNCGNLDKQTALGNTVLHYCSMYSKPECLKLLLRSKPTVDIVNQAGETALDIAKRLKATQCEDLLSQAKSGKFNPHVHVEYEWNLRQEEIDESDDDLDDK
ARFGAP1 inh: inhibitors of rat ARFGAP1 GAP activity, primary screen, biochemical, fluorescence polarization, GDP tracer. inhibition, % at 16.5 µM. ADP-ribosylation factor GTPase-activating protein 1 (Rattus norvegicus), Q62848. Arfgap1-stimulated ARF1 GTP hydrolysis, GDP FP detection. 0.26% of 360,000 active;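 active = inhibition above a per-plate limit, mean inhibition of low control wells plus 3 SD, cut at about 25% in these data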
Target sequence (Q62848 1-136 limits assumed): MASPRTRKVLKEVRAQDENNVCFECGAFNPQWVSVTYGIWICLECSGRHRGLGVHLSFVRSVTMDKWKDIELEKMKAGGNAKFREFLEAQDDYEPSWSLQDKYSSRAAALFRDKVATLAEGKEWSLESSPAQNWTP
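Assay system: purified rat His6-Arfgap1 residues 1-136 (GAP domain); Reagent: human Δ17 ARF1 bound to GTP; Dosing: 16.5 µM single point, 1.26% DMSO; Times: GTP hydrolysis reaction 2 h at 25 °C; Signal: FP, GDP Alexa 633 tracer displaced from anti-GDP antibody, 620/688 nm; Measure: % inhibition from polarization.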
Each line names hits and unclear results; the compound was inactive in the other large screens; ! = a repeat was not active. The list is not random: actives were taken first. Their share in the collection is about 2.2%.

N#Cc1c(N2CCCC(O)C2)nc(N)c2c(N)nc3c(c12)CC(=O)N3C12CC3CC(CC(C3)C1)C2 (centres undefined)	NadD inh 56.9
Cc1[nH]c2ccccc2c1CC(=O)Nc1ccc(N(C)c2cccnc2)c(-c2ccc(F)c(F)c2)c1	none (no result: NadD inh)
N=c1oc2c3c4c(cc2cc1C(=O)Nc1ccccc1)CCCN4CCC3	NadD inh 31.5 (no result: rCAG binder, ASAP1 inh, ARFGAP1 inh)
COC(=O)C1=C(C)N(Cc2ccc(C(F)(F)F)cc2)C(=NCc2ccc(C(F)(F)F)cc2)NC1c1ccccc1 (centres undefined)	none (no result: NadD inh)
COc1cc2c(cc1NC(=O)CN1C(=O)NC3(CCc4ccccc43)C1=O)oc1ccccc12 (centres undefined)	NadD inh 35.5
CCN1CCN(Cc2ccc(NC(=O)c3ccc(C)c(NC(=O)C4=NN(c5ccccc5)C(=O)C4)c3)cc2C(F)(F)F)CC1	NadD inh 40.2!
O=C1CCCc2ccccc2N1Cc1ccccc1Cl	ARFGAP1 inh 25.1
C/C(=N\NC(=O)c1nnn(-c2nonc2N)c1CN(C)c1ccccc1)c1ccccc1O	NadD inh 36.1
COc1ccccc1NC(=O)CSc1nc(O)cc(=O)n1-c1ccccc1OC	rCAG binder 40.1
S=c1nc(-c2ccccn2)c(-c2ccccn2)n[nH]1	none (no result: rCAG binder, ASAP1 inh, ARFGAP1 inh)
CSc1cccc(-n2cc(-c3ccc4c(c3)OCO4)[nH]c2=O)c1	NadD inh 38.6 (no result: rCAG binder, ASAP1 inh, ARFGAP1 inh)
CCOc1ccc(-c2cc(C(=O)OC)c3n(c2=O)CCC3)cc1	none (no result: NadD inh, ASAP1 inh, ARFGAP1 inh)
CCN1CCN(Cc2ccc(NC(=O)c3cc(NC(=O)c4cc(-c5ccc(OC)cc5)n[nH]4)cc(OC)c3)cc2C(F)(F)F)CC1	ASAP1 inh 26.2, ARFGAP1 inh 31.0
COc1ccc(N=C2S/C(=C\c3ccc(OCC(=O)O)cc3)C(=O)N2CCc2c[nH]c3ccccc23)cc1	rCAG binder 68.4
CCOC(=O)C1=CCN(S(=O)(=O)c2ccc(Cl)cc2)C1c1ccc(Br)cc1 (centres undefined)	none (no result: NadD inh)
CCOc1cc(/C=C2\CCC/C(=C\c3cc(Cl)c(O)c(OCC)c3)C2=O)cc(Cl)c1O	NadD inh 46.1
COc1cc(/C=C2/C(=N)N3N=C(C)SC3=NC2=O)ccc1OS(=O)(=O)c1ccc(C)cc1	none
CC(=NNC(=S)N1CC2CCC(CC2)C1)c1ccncn1	none
Cc1[nH]c2ccccc2c1/C=N/Nc1ccc([N+](=O)[O-])cc1S(=O)(=O)Nc1ccc(Cl)cc1	NadD inh 37.9
O=C(OC(C(=O)Nc1ccc([N+](=O)[O-])cc1Br)c1ccccc1)c1ccccc1 (centres undefined)	none
COc1cccc(NC(=O)Nc2c(-c3ccc(F)cc3)nc3ncccn23)c1	none (no result: NadD inh, ASAP1 inh, ARFGAP1 inh)
CCN=c1scc(C)n1/N=C/c1cc(Br)c(O)c(OC)c1	NadD inh 35.3
CCOC(=O)c1c(-c2ccc(OC)cc2)csc1NC(=O)CSc1nnc(C)c(=O)[nH]1	rCAG binder 63.0
N#Cc1c(NC(=O)c2ccccc2Cl)n(Cc2ccccc2)c2nc3ccccc3nc12	rCAG binder 89.5, NadD inh 32.1
COC(=O)[C@]12C[C@H](CC(=O)NCc3ccc(C)o3)C(=O)N(CCc3ccc(OC)c(OC)c3)C1=C[C@H](COCc1ccccc1)O[C@@H]2C	none (no result: NadD inh, ASAP1 inh, ARFGAP1 inh)
CCC1=NN2C(=N)/C(=C/c3ccc(OS(=O)(=O)c4ccccc4)cc3)C(=O)N=C2S1	NadD inh 34.4 (no result: rCAG binder, ASAP1 inh, ARFGAP1 inh)
Cc1ccc(NC(=O)c2cc(NC(=O)C3CC=CCC3C(=O)O)ccc2N2CCOCC2)cc1Cl (centres undefined)	rCAG binder 34.6
O=C1C(=Cc2ccc(Br)o2)C(=O)c2ccccc21	NadD inh 33.3 (no result: rCAG binder, ASAP1 inh, ARFGAP1 inh)
NS(=O)(=O)c1ccc(CNC(=O)C2CCCCC2)cc1	none
O=C(Nc1sc2c(c1C(=O)O)CCCC2)c1cccc(Cl)c1	rCAG binder 84.4
O=C(NC(c1ccc(F)cc1)c1ccc2ccccc2n1)C1CCN(Cc2ccc3ccccc3n2)CC1 (centres undefined)	none
CCN(CC)C(=O)c1cccc(-c2csc(C(C)(NC(C)=O)c3ccc(OC)cc3)n2)c1 (centres undefined)	none
CCc1nc2ccc(C(=O)NCc3ccc4c(c3)OCO4)cn2c1N(C)Cc1ccc(OC)cc1	none
Cn1cc(/C=C2\SC(=S)N(NC(=O)c3ccccc3Cl)C2=O)c2ccccc21	NadD inh 39.5
CC(C)OC(=O)C(C(=O)C(F)(F)F)c1cc(NS(=O)(=O)c2ccc3ccccc3c2)c2ccccc2c1O (centres undefined)	NadD inh 55.4 (no result: rCAG binder, ASAP1 inh, ARFGAP1 inh)
CSc1ccc(C(=O)NCC2CCN(C(=O)C(=O)c3cc4ccccc4o3)CC2)cc1	none (no result: NadD inh)
Cc1ccccc1-n1nc2c(c1NC(=O)c1ccc(Br)o1)CSC2	NadD inh 49.6 (no result: rCAG binder, ASAP1 inh, ARFGAP1 inh)
O=C1c2ccccc2C(c2nnnn2-c2ccc3c(c2)OCCO3)N1Cc1ccco1 (centres undefined)	none
CN([C@@H](Cc1ccc(OS(=O)(=O)c2cccc3cnccc23)cc1)C(=O)N1CCN(c2ccccc2)CC1)S(=O)(=O)c1cccc2cnccc12	NadD inh 31.7 (no result: rCAG binder, ASAP1 inh, ARFGAP1 inh)
CCC1(C(=O)c2ccc(Cl)cc2)C2c3ccccc3OC(=O)C21C(=O)Nc1ccccc1 (centres undefined)	rCAG binder 40.2
Cc1ccc(OCC(=O)Nc2ccc3c(c2)C(=O)NC3=O)cc1	none
Cc1nc2c(C(=O)NCc3ccccc3)c[nH]n2c(=O)c1Cl	rCAG binder 41.4
CCCCCCCCN1C(=O)[C@@H](CC(=O)NCCCCc2ccccc2)C[C@@]2(C(=O)OC)C1=C[C@H](C1CCCC1)O[C@@H]2C	none (no result: NadD inh)
COC(=O)c1cc(-c2ccc(C)c(C)c2)c(=O)n2c1CCC2	none (no result: NadD inh, ASAP1 inh, ARFGAP1 inh)
CCCNC(=O)C1(C)CCN(C(=O)c2ccccc2OC)C1 (centres undefined)	none
N#C/C(=C\c1ccc(N2CCCC2)c([N+](=O)[O-])c1)c1nc2ccccc2[nH]1	NadD inh 31.5
CSC1=NC=C(C#N)C2=NC(c3c(Cl)cccc3Cl)NN12 (centres undefined)	none (no result: rCAG binder, ASAP1 inh, ARFGAP1 inh)
Cc1cc(/C=N/Nc2ccc([N+](=O)[O-])cn2)c(C)n1-c1ccccc1	NadD inh 31.3
COc1ccc(NC(=O)C(=O)N/N=C/c2cc(C)n(-c3cccc(Cl)c3Cl)c2C)c(OC)c1	NadD inh 35.7
CO[C@@]1(NC(=O)CSCC#N)C(=O)N2C(C(=O)O)=C(CSc3nnnn3C)CS[C@@H]21	rCAG binder 52.0
COc1cc2c(cc1NC(=O)Nc1ccccc1)oc1ccccc12	rCAG binder 35.1
CC(=O)NC(C)C(=O)N1CCCC1C(=O)N1CCCC1C(=O)NC(C)C(=O)NC1C(=O)NC(CC(C)C)C(=O)NC2CCCCNC(=O)CCC(C(=O)NC(Cc3ccc(O)cc3)C(=O)O)NC(=O)C3CCC(=O)OCC(NC(=O)C4CCCN4C(=O)C(Cc4c[nH]c5ccccc45)NC2=O)C(=O)NC(CC(=O)OC1C)C(=O)NC(Cc1c[nH]c2ccccc12)C(=O)N3 (centres undefined)	none (no result: NadD inh, ASAP1 inh, ARFGAP1 inh)
C#CC1(O)C2C=C(OC)C(=O)C1C(c1ccccc1)C2C (centres undefined)	none (no result: NadD inh, ASAP1 inh, ARFGAP1 inh)
COC(=O)[C@]12C[C@H](CC(=O)N3CCOCC3)C(=O)N(CCC3=CCCCC3)C1=C[C@H](COCc1ccccc1)O[C@@H]2C	none (no result: NadD inh)
CN1C(=O)N(CC(=O)Nc2cccc(S(=O)(=O)N(C)c3ccccc3)c2)C(=O)C12CCCCC2	none
COc1ccccc1NS(=O)(=O)c1cccc(C(=O)N/N=C/c2c(C)nn(-c3ccccc3)c2N2CCCC2)c1	none
N=C1/C(=C/c2ccc(OCc3ccccc3F)cc2)C(=O)N=C2SC(CC(=O)N3CCOCC3)=NN12	NadD inh 33.2
CCC(Sc1nc(-c2ccccc2)c(C#N)c(=O)[nH]1)C(=O)Nc1cc(C)on1 (centres undefined)	rCAG binder 50.2
